Assays:
[1] = test system: K562; test: Antiproliferative activity measured against K562adr leukemia cells.; assay type: functional, cell-based; conditions: Homo sapiens
Procedure, shortened: (§1)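 Cells seeded 24 h before treatment (3000/well A427, MCF7mdr, K562adr; 1500/well PC-3) in DMEM with 10% heat-inactivated FCS, penicillin/streptomycin, 2 mM glutamine. Drug from DMSO (0.1% final) at 5 × 10^-13 to 1 × 10^-6 M final, 72 h exposure. Viability by WST-1 formazan colorimetry. Two experiments, eight determinations per concentration. IC50 by linear regression on linear part of sigmoid.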

[2] = test system: A-427; test: Antiproliferative activity measured against A427 human lung carcinoma; assay type: functional, cell-based; procedure, shortened: as §1
[3] = test system: DNA topoisomerase 1 (Bos taurus); test: Effect on Topo-I-mediated relaxation of supercoiled pUC19 plasmid DNA in calf thymus at 100 uM
[4] = test system: PC-3; test: Antiproliferative activity measured against PC-3 human prostate adenocarcinoma; assay type: functional, cell-based; conditions: PC-3, Prostate gland; procedure, shortened: as §1
[5] = test system: MCF7; test: Antiproliferative activity measured against MCF-7-mdr cells.; assay type: functional, cell-based; conditions: Homo sapiens; procedure, shortened: as §1
[6] = test system: HT-29; test: Antitumor activity was measured on HT-29 xenografts after 0.625 mg/kg ip dose; td = 'toxic dose'; assay type: functional, organism-based; set-up: dose 0.625 mg/kg; conditions: Homo sapiens
Procedure, shortened: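 Female NCr nu/nu athymic mice, 4-6 weeks old, bearing sc HT-29 tumours (5 × 10⁶ cells, left dorsal surface). Dosing began at about 175 mm³ (day 10), 5 mice per group and 10 controls. Drug given ip in DMSO (3%)/Tween 20 (2%)/0.9% NaCl, daily 4 days on/3 off, three cycles. Calipers three times weekly; T-C growth delay in days to reach 250% of starting volume.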

[7] = test system: HT-29; test: Antitumor activity was measured on HT-29 xenografts after 0.32 mg/kg ip dose.; assay type: functional, Homo sapiens; conditions: route intraperitoneal
Procedure, shortened: (§2)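 Female NCr nu/nu athymic mice, 4-6 weeks old, given sc HT-29 cells (5 × 10^6/animal, left dorsum). Randomised at day 10 at about 175 mm³ mean tumour (5/treated group, 10 controls). Drug in DMSO (3%)/Tween 20 (2%)/0.9% NaCl given ip daily, 4 days on/3 off, ×3 (12 injections). Caliper volume (w²l)/2 three times weekly with body weight. T-C delay in days to reach 250% of starting volume.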

[8] = test system: HT-29; test: Antitumor activity was measured on HT-29 xenografts after 0.16 mg/kg ip dose.; assay type: functional, Homo sapiens; conditions: route intraperitoneal; procedure, shortened: as §2
[9] = test system: HT-29; test: Antitumor activity was measured on HT-29 xenografts after 0.625 mg/kg ip dose; toxic dose; assay type: functional, organism-based; set-up: dose 0.625 mg/kg; conditions: Homo sapiens; procedure, shortened: as §2
[10] = test system: HT-29; test: Antitumor activity was measured on HT-29 xenografts after 1.25 mg/kg ip dose.; assay type: functional, Homo sapiens; conditions: route intraperitoneal; procedure, shortened: as §2
[11] = test system: HT-29; test: Antitumor activity was measured on HT-29 xenografts after 0.625 mg/kg ip dose.; assay type: functional, Homo sapiens; conditions: route intraperitoneal; procedure, shortened: as §2
[12] = test system: HT-29; test: Antitumor activity was measured on HT-29 xenografts after 2.5 mg/kg ip dose; td =' toxic dose'; assay type: functional, organism-based; set-up: dose 2.5 mg/kg; conditions: Homo sapiens; procedure, shortened: as §2
[13] = test system: HT-29; test: Antitumor activity was measured on HT-29 xenografts after 1.25 mg/kg ip dose; td = ' toxic dose'; assay type: functional, organism-based; set-up: dose 1.25 mg/kg; conditions: Homo sapiens; procedure, shortened: as §2

SMILES	IC50 [1] [nM]	IC50 [2] [nM]	Relaxed DNA [3] [%]	IC50 [4] [nM]	IC50 [5] [nM]	other results
CCC1(O)CC(=O)OCc2c1cc1n(c2=O)Cc2cc3cc(F)ccc3nc2-1 (stereo unspecified)	63	7.7	47	0.58		
CC[C@@]1(O)C(=O)OCc2c1cc1n(c2=O)Cc2cc3c(CN(C)C)c(O)ccc3nc2-1 [TOPOTECAN]	1100	49		160	420	
CCc1c2c(nc3ccccc13)-c1cc3c(c(=O)n1C2)COC(=O)CC3(O)CC (stereo unspecified)	33		34	28	21	
CCC1(O)CC(=O)OCc2c1cc1n(c2=O)Cc2cc3cc(C)c(Cl)cc3nc2-1 (stereo unspecified)	2.9	0.031	59	3.6		
CCC1(O)CC(=O)OCc2c1cc1n(c2=O)Cc2cc3cc(Cl)ccc3nc2-1 (stereo unspecified)	2.6	0.36	57	18	1.3	
CCC1(O)CC(=O)OCc2c1cc1n(c2=O)Cc2cc3cc(F)c(F)cc3nc2-1 (stereo unspecified)	66	0.1	56	0.001		Tumor growth delay [6]: Toxic dose; Tumor growth delay [7]: 25 days; Tumor growth delay [8]: 8 days
COc1cccc2c1C(=O)c1c(O)c3c(c(O)c1C2=O)C[C@@](O)(C(=O)CO)C[C@@H]3O[C@H]1C[C@H](N)[C@H](O)[C@H](C)O1 [DOXORUBICIN]	15000			390		
CC[C@]1(O)CC(=O)OCc2c1cc1n(c2=O)Cc2cc3ccccc3nc2-1			100			
CCC1(O)CC(=O)OCc2c1cc1n(c2=O)Cc2cc3cc4c(cc3nc2-1)OCO4 (stereo unspecified)	37	0.62	58	< 0.001	0.55	
COc1cc([C@@H]2c3cc4c(cc3[C@@H](O[C@@H]3O[C@@H]5CO[C@@H](C)O[C@H]5[C@H](O)[C@H]3O)[C@H]3COC(=O)[C@H]23)OCO4)cc(OC)c1O [ETOPOSIDE]				2300	67000	
CCC1(O)CC(=O)OCc2c1cc1n(c2=O)Cc2cc3cc(OC)c(F)cc3nc2-1 (stereo unspecified)	18	0.0083	26	< 0.001	2.2	Tumor growth delay [7]: 12 days; Tumor growth delay [9]: Toxic; Tumor growth delay [8]: 4 days
CCC1(O)CC(=O)OCc2c1cc1n(c2=O)Cc2cc3cc4c(cc3nc2-1)OCCO4 (stereo unspecified)			50			
CCC1(O)CC(=O)OCc2c1cc1n(c2=O)Cc2cc3ccccc3nc2-1 (stereo unspecified)	47	12	60	60	21	
CCC1(O)CC(=O)OCc2c1cc1n(c2=O)Cc2cc3cc(C)c(F)cc3nc2-1 (stereo unspecified)	14	0.00081	18	< 0.001	0.01	Tumor growth delay [7]: 7 days; Tumor growth delay [9]: Toxic; Tumor growth delay [8]: 4 days
CCC1(O)CC(=O)OCc2c1cc1n(c2=O)Cc2cc3cc(F)c(Cl)cc3nc2-1 (stereo unspecified)	20	0.023	61	12	1.7	Tumor growth delay [10]: 7 days; Tumor growth delay [7]: 1 days; Tumor growth delay [11]: 2 days; Tumor growth delay [12]: Toxic dose
CC[C@@]1(O)CC(=O)OCc2c1cc1n(c2=O)Cc2cc3ccccc3nc2-1			45			
CC[C@@]1(O)C(=O)OCc2c1cc1n(c2=O)Cc2cc3ccccc3nc2-1 [CAMPTOTHECIN]	57	24		57	3.1	Tumor growth delay [11]: 4 days; Tumor growth delay [13]: Toxic

Reference: ChEMBL document CHEMBL1131448 (J Med Chem, 1998)
